# Ecoli rRNA inh = inhibitors of bacterial rRNA selective over humanized ribosomes; E. coli WT GFP vs humanized-ribosome RFP mutants, fluorescence, 24 h; active compounds read low; DMSO median 0, no signal -100; GFP signal change (wild-type ribosome), % (concentration not given with the values); actives 1.6% (n = 350,000); AID 720706;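 active = significant combined selectivity score with lowered wild-type GFP, culture density cut under 30%, mutant RFP and density less affected; inactive = any of these conditions unmet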
# iPSC survival up = enhancers of human iPSC single-cell survival; survival enhancement, % at 20 µM; actives 0.044% (n = 360,000); hiPSC single-cell survival, ATPlite luminescence; 100% = ROCK inhibitor wells, 0% = DMSO; in the data active = survival enhancement above about 18%;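 note: cells exposed to compounds for 16 hours before the ATP read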
# Cneo AK release = causes C. neoformans cell lysis; adenylate kinase release luminescence, 4 h; normalised: neutral wells 0, clomiphene wells 100; lysis activity, % at 15 µM; actives 0.2% (n = 360,000); AID 651654;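 active = mean lysis activity across replicates of at least 80%, whatever share of replicates individually reach that level; inactive = mean lysis activity below 80%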
#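 Material – Cryptococcus neoformans yeast cells · Quantity – 5 × 10^6 yeast cells/mL · Buffer or medium – YPD medium · Compound – single dose · Timing – 4 h static compound exposure, 37 °C, read 1 h post-reagent · Signal – adenylate kinase release luminescence · Read-out basis – lysis from increased AK signal · Benchmarks – Clomiphene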
# DAGLB inh = blocks human DAGLB lipase activity. HEK293T DAGLB membrane lysate, EnzChek fluorogenic substrate. inhibition, % at 5.17 µM. actives 0.059% (n = 340,000). AID 504411; in the data active = inhibition above about 34%;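 note: 0% = enzyme with vehicle and 100% = wells lacking enzyme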
# Target sequence (Q8NCG7 whole entry, looked up): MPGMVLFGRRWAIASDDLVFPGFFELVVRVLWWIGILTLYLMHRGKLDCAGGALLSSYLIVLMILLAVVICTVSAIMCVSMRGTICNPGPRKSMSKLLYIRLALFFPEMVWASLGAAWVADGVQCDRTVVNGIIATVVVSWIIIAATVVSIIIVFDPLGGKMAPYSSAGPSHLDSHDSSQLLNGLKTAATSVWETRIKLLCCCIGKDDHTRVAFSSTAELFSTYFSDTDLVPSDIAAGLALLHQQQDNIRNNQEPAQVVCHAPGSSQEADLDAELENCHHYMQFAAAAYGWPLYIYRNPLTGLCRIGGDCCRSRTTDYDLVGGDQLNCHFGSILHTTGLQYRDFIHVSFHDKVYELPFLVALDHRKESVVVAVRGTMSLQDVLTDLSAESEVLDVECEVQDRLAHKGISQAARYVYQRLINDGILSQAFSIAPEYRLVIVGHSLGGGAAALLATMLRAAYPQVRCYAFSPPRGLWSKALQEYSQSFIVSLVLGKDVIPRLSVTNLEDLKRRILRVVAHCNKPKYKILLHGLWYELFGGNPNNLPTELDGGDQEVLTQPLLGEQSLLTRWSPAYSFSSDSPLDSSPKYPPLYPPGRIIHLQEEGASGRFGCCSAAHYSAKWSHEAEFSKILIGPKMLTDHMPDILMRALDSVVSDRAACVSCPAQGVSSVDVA
# SKN-1 block = inhibitors of C. elegans SKN-1. C. elegans VP596 Pgst-4::GFP/RFP ratio, acrylamide-induced, 24 h. inhibition, % at 21.8 µM. actives 0.49% (n = 360,000);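 active = interference check ratio from 0.5 to 1.5 plus GFP to RFP signal ratio inhibition reaching or exceeding a fixed threshold, cut at about 30% in these data, passing the limit was not always enough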
# MT1-MMP act inh = inhibitors of human MT1-MMP activation; P50281; actives 0.061% (n = 360,000); GFP/RFP ratio change, % at 20 µM; HT1080 RFP-PRO-GFP cells, GFP/RFP ratio fluorescence, overnight; percent of plate control window, DMSO zero;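 active = GFP/RFP ratio change of at least 30% with cell ATP level not reduced by more than half and red fluorescence within 50% of control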
#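 Assay system: RFP-PRO-GFP reporter HT1080 cells; read-out basis: GFP/RFP fluorescence ratio; benchmarks: DMSO wells and RFP-L50D-GFP cells; doses: 20 µM single dose, 1% DMSO; schedule: overnight cell settling, then overnight compound exposure, 37 °C, 5% CO2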
# An asterisk follows results filed as active; . = no result given. Only some compounds are listed: those with a hit (about 1.8% of all), similar ones and a draw of the others.
SMILES,Ecoli rRNA inh,iPSC survival up,Cneo AK release,DAGLB inh,SKN-1 block,MT1-MMP act inh
COc1ccc(Cl)cc1C(=O)OCC(=O)c1ccc[nH]1,-16*,0,3,3,15,0
O=C(Cc1cccc2ccccc12)OCn1nnc2ccccc2c1=O,-18*,-2,14,-4,-7,5
O=C(c1c[nH]c(C(=O)C(Cl)(Cl)Cl)c1)c1ccc(F)cc1Cl,-35*,-7,.,0,4,-1
CCCN1[C@@H]2c3ccc(-c4cccc(F)c4)c(=O)n3C[C@H]1[C@H](CO)[C@H]2C(=O)NCC1CC1,2,.,-1,.,.,.
Cc1cccc(-c2ccc3[nH]c4c(c3c2)CCN2C[C@@H]([C@H](C)O)[C@@H](N(C)C(=O)Nc3ccc(F)cc3)C[C@@H]42)c1,-22*,-2,1,-1,19,-7
C=Cn1cc[n+](CC(=O)c2cc(C(C)(C)C)c(O)c(C(C)(C)C)c2)c1,-19*,0,-1,-1,-4,-3
CCOc1ccc(/C=N/NC(=O)c2[nH]ncc2Br)c(O)c1,-34*,-2,.,4,-12,-6
COc1cccc(C(C)NC(=S)NCc2ccc(Cl)cc2)c1 (stereo not drawn),-24*,-1,.,-1,10,2
Cc1ccc(C(=O)N/N=C/c2ccc(OC(=O)c3ccccc3Cl)cc2)cn1,-4,0,-3,-1,5,2
O=C(Nc1cccc(Oc2ccccc2)c1)C1Cc2c(-c3ccc4c(c3)OCO4)ccnc2O1 (stereo not drawn),20,-3,-2,.,36*,-1
Nc1nc(SCc2ccc(Cl)cc2)ns1,.,3,-2,1,21,0
O=c1[nH]ncc(NCCc2ccccc2)c1Cl,15,2,.,-1,0,2
Fc1ccc(NC(=S)N2CCN(c3ccccn3)CC2)cc1Cl,-22*,0,5,-1,-10,6
O=C(Cc1cccnc1)N1CC(=O)N2[C@H](C1)[C@@H](c1ccc(-c3cccc(F)c3)cc1)[C@@H]2CO,-11,.,.,.,.,.
Cc1cc(C)c2nc(N3CCC(C(=O)N4CCCC4)CC3)sc2c1,-25*,-1,3,1,4,2
COc1cccc(S(=O)(=O)N[C@@H]2CC[C@@H](CCNC(=O)Nc3cc(F)ccc3F)O[C@@H]2CO)c1,-6,.,-3,.,.,.
COc1ccccc1NC(=O)N[C@@H]1C=C[C@H](CC(=O)N[C@@H](C)c2ccccc2)O[C@@H]1CO,-1,.,.,.,.,.
Fc1ccc(Cn2nnc(-c3ccc(Cl)cc3)n2)cc1,-28,0,-3,-13,17,6
Cc1ccc(S(=O)(=O)N2CC[C@@H]3[C@H]2c2cc(-c4ccccc4F)ccc2N[C@@H]3CO)cc1,-1,.,104*,.,.,.
CC(=O)NC1=NC(=O)/C(=C/c2cc(C)n(-c3ccc(NC(C)=O)cc3)c2C)S1,-29*,0,-1,-1,5,-29
Cn1/c(=N/N=C/c2ccc(N3CCOCC3)cc2)sc2ccccc21,-6,0,0,3,-14,2
O=C(NCCN1CCC(n2c(=O)[nH]c3ccccc32)CC1)c1ccc(OC(F)(F)F)cc1,-23,0,.,.,16,3
Cc1ccccc1-c1cnc2c(c1)C(=O)N([C@@H](C)CO)C[C@H](C)[C@H](CN(C)C(=O)c1ccccc1)O2,1,.,-1,.,.,.
COc1cc(NS(=O)(=O)c2ccc(Br)cc2)c(OC)cc1NC(=O)c1ccco1,.,-1,.,-1,48*,-2
Cc1ccc(C=Cc2ccccn2)cc1,1,-4,-2,-4,43*,3
SMILES,Ecoli rRNA inh,iPSC survival up,Cneo AK release,DAGLB inh,SKN-1 block,MT1-MMP act inh
Cc1cc(C(=O)Nc2ccc3c(c2)C(=O)N(C)[C@@H]2CC[C@@H](CC(=O)N[C@H](C)c4ccccc4)O[C@@H]2CO3)no1,3,.,8,.,.,.
C[C@H](CO)N1C[C@H](C)[C@@H](CN(C)Cc2ccc(C(=O)O)cc2)Oc2ccc(NC(=O)Nc3cccc4ccccc34)cc2CC1=O,-1,.,0,.,.,.
COc1cccc(NC(=O)c2nn(C)c(C(=O)Nc3cccc(OC)c3)c2[N+](=O)[O-])c1,-40*,0,0,1,12,-2
NC(=S)NNc1c(F)c(F)c(F)c(F)c1F,-26*,0,.,1,-4,-3
CCOC(=O)c1c(C)[nH]c(C)c1C(=O)COC(=O)C1CCCN1S(=O)(=O)c1ccccc1F (stereo not drawn),.,-1,-1,0,-34,0
CCS(=O)(=O)Nc1ccc2c(c1)C(=O)N(C)[C@@H]1CC[C@H](CC(=O)NCCOC)O[C@@H]1CO2,0,.,5,.,.,.
CCn1cc(CN2CCCC(C(=O)c3ccc(-c4ccccc4)c(F)c3)C2)cn1 (stereo not drawn),-13,0,-1,2,6,6
COc1ccccc1Oc1cn[nH]c1-c1ccc(O)cc1O,-21*,-1,.,0,15,5
O=C(Nc1cccc(Cl)c1)N1C[C@@H]2[C@H](c3ccccc31)[C@H](CO)N2C(=O)c1cccnc1,-20*,.,-9,.,.,.
